Measured values: ChEMBL document CHEMBL3804792, “Discovery and analgesic evaluation of 8-chloro-1,4-dihydropyrido[2,3-b]pyrazine-2,3-dione as a novel potent d-amino acid oxidase inhibitor” (Eur J Med Chem, 2016)
Activity calls are given as the source filed them.

Experiments:
D-amino-acid oxidase [1] = biological target: D-amino-acid oxidase (Sus scrofa, UniProt P00371); assay: Inhibition of DAAO in porcine kidney homogenate using D-alanine as substrate assessed as pyruvate production incubated for 5 mins by microplate reader analysis
D-amino-acid oxidase (Sus scrofa, UniProt P00371), sequence (P00371 whole entry): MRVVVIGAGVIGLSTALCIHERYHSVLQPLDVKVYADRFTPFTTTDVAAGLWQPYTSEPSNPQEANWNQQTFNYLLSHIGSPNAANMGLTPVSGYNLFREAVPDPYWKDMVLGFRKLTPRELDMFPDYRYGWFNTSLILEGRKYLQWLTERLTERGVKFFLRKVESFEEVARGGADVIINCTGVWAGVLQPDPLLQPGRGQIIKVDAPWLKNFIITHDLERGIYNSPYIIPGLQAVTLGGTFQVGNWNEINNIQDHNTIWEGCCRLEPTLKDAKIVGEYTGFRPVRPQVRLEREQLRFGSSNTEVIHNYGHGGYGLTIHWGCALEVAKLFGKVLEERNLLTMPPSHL

D-amino-acid oxidase [2] = biological target: D-amino-acid oxidase (Rattus norvegicus, UniProt O35078); assay: Inhibition of rat spinal DAAO using D-alanine as substrate assessed as pyruvate production incubated for 60 mins by microplate reader analysis
D-amino-acid oxidase (Rattus norvegicus, UniProt O35078), sequence (O35078 whole entry): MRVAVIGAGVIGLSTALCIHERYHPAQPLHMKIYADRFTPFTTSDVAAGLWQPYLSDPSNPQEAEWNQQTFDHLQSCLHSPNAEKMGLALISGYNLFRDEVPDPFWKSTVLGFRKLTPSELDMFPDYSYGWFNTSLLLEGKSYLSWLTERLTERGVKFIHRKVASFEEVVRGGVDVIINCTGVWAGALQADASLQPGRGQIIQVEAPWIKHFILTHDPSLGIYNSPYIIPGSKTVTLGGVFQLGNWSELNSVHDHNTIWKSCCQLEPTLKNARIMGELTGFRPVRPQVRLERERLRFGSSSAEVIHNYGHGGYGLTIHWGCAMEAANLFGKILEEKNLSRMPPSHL

D-amino-acid oxidase [3] = biological target: D-amino-acid oxidase (Homo sapiens, UniProt P14920); assay: Inhibition of human recombinant DAAO using D-alanine as substrate assessed as pyruvate production incubated for 60 mins by microplate reader analysis
D-amino-acid oxidase (Homo sapiens, UniProt P14920), sequence (P14920 whole entry): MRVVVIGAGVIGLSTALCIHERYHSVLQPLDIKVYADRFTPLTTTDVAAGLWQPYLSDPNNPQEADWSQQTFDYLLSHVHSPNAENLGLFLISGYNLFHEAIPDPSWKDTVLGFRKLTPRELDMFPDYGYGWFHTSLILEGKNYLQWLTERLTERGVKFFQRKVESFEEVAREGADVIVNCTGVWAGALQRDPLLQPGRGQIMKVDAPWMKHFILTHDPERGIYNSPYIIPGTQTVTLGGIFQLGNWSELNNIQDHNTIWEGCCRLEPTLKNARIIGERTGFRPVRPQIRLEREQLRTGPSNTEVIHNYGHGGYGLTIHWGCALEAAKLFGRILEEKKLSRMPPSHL

Mus musculus [4] = assay: Analgesic activity in Swiss mouse assessed as inhibition of formalin-induced acute pain at 0.3 to 10 mg/kg, sc administered 30 mins prior to formalin challenge measured within 5 mins relative to normal saline control; format: functional, organism-based
Procedure, shortened: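 Male Swiss mice (18e22 g), n = 6 per group; saline (10 mL/kg) or compound sc 30 min before 10 µL 5% formalin in 0.9% saline sc into dorsal right hindpaw. Licking/biting duration manually pooled over 0–5 min (acute phase) and compared with saline group; one-way ANOVA with Student-Newman-Keuls post-hoc test.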

Rattus norvegicus [5] = species on record: Rattus norvegicus; assay: Analgesic activity in Wistar rat spinal nerve ligation-induced neuropathic pain model assessed as reduction in heat hyperalgesia assessed as increase in ipsilateral paw withdrawal response at 30 ug, it measured after 0.5 to 4 hrs; format: functional, organism-based
Procedure, shortened: (§1)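 Spinal nerve-ligated male Wistar rats, included only with ipsilateral withdrawal threshold < 8 g and no major impairment, dosed intrathecally. Mechanical thresholds (von Frey monofilaments on a metal grid) and radiant-heat paw withdrawal latency (20 s cut-off, mean of three trials 10 min apart) measured on both paws before and 0.5, 1, 2, 4 h after dosing. Thresholds converted to % MPE; two-way ANOVA.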

Rattus norvegicus [6] = assay: Analgesic activity in it dosed Wistar rat assessed as inhibition of formalin-induced paw flinch response in tonic phase administered as bolus injection 30 mins prior to formalin challenge measured from 10 to 90 mins relative to normal saline control; format: functional
Procedure, shortened: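 Intrathecally catheterised male Wistar rats, n = 6 per group. A bolus of 0.1-3 µg was given intrathecally 30 min before 50 µL of 5% formalin s.c. into the dorsal right hindpaw. Flinches counted in 1-min epochs at 10-min intervals over 90 min. […] Saline (10 µL) group as control.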

Rattus norvegicus [7] = species on record: Rattus norvegicus; assay: Analgesic activity in Wistar rat spinal nerve ligation-induced neuropathic pain model assessed as reduction in mechanical allodynia assessed as increase in ipsilateral paw withdrawal response at 30 ug, it measured after 1 hr; format: functional
Procedure, shortened: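 Spinal nerve-ligated male Wistar rats, intrathecally catheterised; only rats with threshold <8 g and no major impairment were included. After intrathecal dosing, ipsilateral hind-limb withdrawal threshold to monofilaments was measured on a metal grid after ≥30 min acclimation, at 0.5, 1, 2 and 4 h. n = 6. Results converted to %MPE against baseline.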

Rattus norvegicus [8] = species on record: Rattus norvegicus; assay: Effect on contralateral paw withdrawal in Wistar rat spinal nerve ligation-induced neuropathic pain model at 30 ug, it measured after 0.5 to 4 hrs; format: ADME, organism-based; details: in vivo, icv_or_intrathecal; procedure, shortened: as §1
Mus musculus [9] = assay: Analgesic activity in Swiss mouse assessed as inhibition of formalin-induced tonic pain at 10 mg/kg administered as oral gavage 30 mins prior to formalin challenge measured from 20 to 40 mins relative to normal saline control; format: functional; design: scale not given: the % may be the effect or the level left
Procedure, shortened: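 Fasted male Swiss mice (18-22 g), n = 6. Dosed 10 mg/kg by oral gavage 30 min before 10 µL of 5% formalin in 0.9% saline injected s.c. into the dorsal right hindpaw. Licking/biting duration was scored manually and pooled over 20-40 min as tonic pain. Drug dissolved in normal saline at pH 7.3-7.5. Compared with a saline control group.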

Mus musculus [10] = assay: Analgesic activity in sc dosed Swiss mouse assessed as inhibition of formalin-induced tonic pain administered 30 mins prior to formalin challenge measured from 20 to 40 mins relative to normal saline control; format: functional
Procedure, shortened: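 Male Swiss mice, n = 6 per group. Dosed s.c. at 0.3-30 mg/kg in saline (10 mL/kg) 30 min before 10 µL of 5% formalin s.c. into the dorsal right hindpaw. Licking/biting time was pooled over 20-40 min as tonic pain. Values compared with saline control. Emax and ED50 taken from the dose-response. One-way ANOVA with Student-Newman-Keuls test.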

Mus musculus [11] = assay: Reversal of morphine analgesic tolerance in 10 ug, it BID for 7 days morphine pre-treated Swiss mouse assessed as latency of licking/biting/jumping at 10 ug, it administered as single bolus injection 15 mins prior to morphine challenge on day 8 by hot-plate test; format: functional, organism-based
Procedure, shortened: (§2)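 Swiss mice (n = 6 per group) received intrathecal saline, morphine, or compound (10 µg) plus morphine twice daily, 12 h apart, for 7 days. On day 8, a single intrathecal saline or compound dose was given 15 min before saline or morphine challenge. Hot plate at 55 ± 0.1 °C with 40 s cut-off; lick/bite/jump latency read before and 0.5, 1, 2 h after injection on days 1, 3, 5, 7, 8. AUC0–2 h analysed by two-way ANOVA with Student-Newman-Keuls test.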

Rattus norvegicus [12] = species on record: Rattus norvegicus; assay: Analgesic activity in Wistar rat spinal nerve ligation-induced neuropathic pain model assessed as reduction in mechanical allodynia assessed as increase in ipsilateral paw withdrawal response at 30 ug, it measured after 0.5 to 4 hrs; format: functional, organism-based; procedure, shortened: as §1
[13] = Apparent oral bioavailability in Swiss mouse at 10 mg/kg administered as oral gavage; format: ADME, organism-based; details: in vivo, read-out: Fapp
Mus musculus [14] = assay: Attenuation of morphine analgesic tolerance in Swiss mouse assessed as latency of licking/biting/jumping at 10 ug, it bid coadministered with morphine at 12 hr intervals for 7 days by hot-plate test; format: functional, organism-based; procedure, shortened: as §2
Rattus norvegicus [15] = species on record: Rattus norvegicus; assay: Analgesic activity in Wistar rat spinal nerve ligation-induced neuropathic pain model assessed as reduction in heat hyperalgesia assessed as increase in ipsilateral paw withdrawal response at 30 ug, it measured after 1 hr; format: functional
Procedure, shortened: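 Spinal nerve-ligated male Wistar rats, intrathecally catheterised; only those with ipsilateral withdrawal threshold <8 g were used. After intrathecal dosing, radiant heat was applied to the plantar hind paw and withdrawal latency read, cut-off 20 s. Each paw tested three times at 10-min intervals and averaged. n = 6. Read at 0.5, 1, 2 and 4 h.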

Rattus norvegicus [16] = assay: Analgesic activity in Wistar rat assessed as inhibition of NMDA-induced pain at 10 ug, it administered 30 mins prior to NMDA challenge measured for 10 mins; format: functional, organism-based
Procedure, shortened: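 Male Wistar rats with lumbar intrathecal PE-10 catheters, placement checked by lidocaine-induced hind-limb paralysis; n = 6 per group. Intrathecal saline, MK-801 or compound 30 min before intrathecal NMDA (5 nmol). Scratching, biting and licking duration recorded for 10 min; means ± S.E.M., one-way ANOVA with Student-Newman-Keuls test versus saline.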

Rattus norvegicus [17] = assay: Analgesic activity in Wistar rat assessed as inhibition of formalin-induced paw flinch response in acute phase up to 3 ug, it administered as bolus injection 30 mins prior to formalin challenge measured within 10 mins relative to normal saline control; format: functional, organism-based
Procedure, shortened: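 Intrathecally catheterized male Wistar rats (n = 6 per group) got a bolus of saline (10 µL) or compound (0.1–3 µg) 30 min before 50 µL 5% formalin sc into dorsal right hindpaw. Flinches counted in 1-min epochs every 10 min for 90 min; acute phase is the first 10 min. Compared with saline by one-way ANOVA and Student-Newman-Keuls test.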

Rattus norvegicus [18] = assay: Analgesic activity in Wistar rat assessed as inhibition of NMDA-induced pain at 0.1 ug, it administered 30 mins prior to NMDA challenge measured for 10 mins; format: functional
Procedure, shortened: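 Male Wistar rats (180-250 g), n = 6 per group, with intrathecal lumbar PE-10 catheters checked by lidocaine paralysis. Dosed 0.1 µg intrathecally 30 min before 5 nmol NMDA given intrathecally. Duration of scratching, biting and licking recorded for 10 min immediately after NMDA. Saline (10 µL) group as control. One-way ANOVA with Student-Newman-Keuls test.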

SMILES | IC50 (D-amino-acid oxidase [1]) [µM] | also measured
O=c1[nH]c2nccc(OCCCc3ccccc3)c2[nH]c1=O | > 300 | –
O=c1[nH]c2ncc(Cl)c(Br)c2[nH]c1=O | 0.24 | IC50 (D-amino-acid oxidase [2]): 7.99 µM; IC50 (D-amino-acid oxidase [3]): 1.38 µM
Oc1nc2ccccc2nc1O | 33.6 | –
Cc1c(Br)cnc2nc(O)c(O)nc12 | 0.4 | –
O=c1[nH]c2ncc(Br)c(Cl)c2[nH]c1=O | 0.48 | –
Oc1nc2cccnc2nc1O | 5.7 | –
COc1ccnc2[nH]c(=O)c(=O)[nH]c12 | 85.7 | –
O=c1[nH]c2ncc(Br)c(Br)c2[nH]c1=O | 0.53 | –
CC(C)Oc1ccnc2[nH]c(=O)c(=O)[nH]c12 | > 100 | –
O=c1[nH]c2nccc(Cl)c2[nH]c1=O | 0.18 | Activity (Mus musculus [4]): inactive; Activity (Rattus norvegicus [5]): Active; Activity (Rattus norvegicus [6]): Dose-dependent effect; ED50 (Rattus norvegicus [6]): 0.25 µg; Emax (Rattus norvegicus [6]; Rattus norvegicus, Wistar): 67.1%; MPE (Rattus norvegicus [7]): 54.4%; Activity (Rattus norvegicus [8]): Non-toxic; Activity (Mus musculus [9]): 30%; IC50 (D-amino-acid oxidase [2]): 0.14 µM; Activity (Mus musculus [10]): Dose-dependent effect; ED50 (Mus musculus [10]): 1.8 mg/kg; Emax (Mus musculus [10]): 49%; Activity (Mus musculus [11]): Active; Activity (Rattus norvegicus [12]): Active; bioavailability [13]: 30%; Activity (Mus musculus [14]): Active; MPE (Rattus norvegicus [15]): 80.8%; Activity (Rattus norvegicus [16]): inactive; IC50 (D-amino-acid oxidase [3]): 0.21 µM; Activity (Rattus norvegicus [17]): inactive
O=c1[nH]c2ccc(OCCc3ccccc3)nc2[nH]c1=O | > 300 | –
C[C@]12N[C@H](Cc3ccccc31)c1ccccc12 [DIZOCILPINE] | – | inhibition (INH) (Rattus norvegicus [18]): 80%
CCOc1ccc2[nH]c(=O)c(=O)[nH]c2n1 | > 100 | –
O=c1[nH]c2ncc(Cl)c(Cl)c2[nH]c1=O | 0.65 | –
O=c1[nH]c2nccc(Br)c2[nH]c1=O | 0.22 | IC50 (D-amino-acid oxidase [2]): 2.24 µM; IC50 (D-amino-acid oxidase [3]): 2.24 µM
CCOc1ccnc2[nH]c(=O)c(=O)[nH]c12 | > 100 | –
O=C(O)c1cnc2[nH]c(=O)c(=O)[nH]c2c1 | > 1000 | –
Cc1c(F)cnc2[nH]c(=O)c(=O)[nH]c12 | 0.15 | IC50 (D-amino-acid oxidase [2]): 0.15 µM; IC50 (D-amino-acid oxidase [3]): 0.34 µM

SMILES | IC50 (D-amino-acid oxidase [1]) [µM] | also measured
CCc1ccnc2[nH]c(=O)c(=O)[nH]c12 | 2.4 | –
Oc1nc2cc(Br)cnc2nc1O | 12.4 | –
O=c1[nH]c2ccc(OCc3ccccc3)nc2[nH]c1=O | > 300 | –
O=c1[nH]c2nccc(OCc3ccccc3)c2[nH]c1=O | > 300 | –
Cc1cnc2nc(O)c(O)nc2c1 | 36.7 | –
O=c1[nH]c2nccc(Oc3ccccc3)c2[nH]c1=O | > 1000 | –
Cc1c(Cl)cnc2nc(O)c(O)nc12 | 0.26 | IC50 (D-amino-acid oxidase [2]): 4.16 µM; IC50 (D-amino-acid oxidase [3]): 1.13 µM
COc1ccc2nc(O)c(O)nc2n1 | > 100 | –
Oc1nc2cc(Cl)cnc2nc1O | 6.7 | –
Cc1ccc2nc(O)c(O)nc2n1 | 17.7 | –
COC(=O)c1cnc2[nH]c(=O)c(=O)[nH]c2c1 | > 1000 | –
O=c1[nH]c2nccc(C(F)(F)F)c2[nH]c1=O | 0.52 | –
O=c1[nH]c2cc(F)cnc2[nH]c1=O | 0.46 | –
Cc1ccnc2[nH]c(=O)c(=O)[nH]c12 | 0.63 | –
Oc1nc2ccc(Cl)nc2nc1O | 20.3 | –
O=c1[nH]c2nccc(OCCc3ccccc3)c2[nH]c1=O | > 300 | –
Oc1noc2cc(Cl)ccc12 | 0.21 | IC50 (D-amino-acid oxidase [2]): 0.09 µM
Oc1nc2cc(C(F)(F)F)cnc2nc1O | 22.9 | –
